From ChEMBL document CHEMBL1121732, “Synthesis and pharmacological activity of thiohexital enantiomers” (J Med Chem, 1981)
Several values for one entry are separate records, joined by “and”; a condition that tells them apart may be missing. Equal values may be shown once.

Columns and labels:
[1] = Ratio of LD50 to AD50 after intraperitoneal administration; assay type: ADME; conditions: ip; read-out: Therapeutic index
In short: (§1)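 Therapeutic index, LD50/AD50. Both values from Litchfield-Wilcoxon curves in male CF-1 mice, 10 per dose, ≥4 doses. […] Dosing ip or iv (caudal vein), 20 mL/kg saline vehicle after 0.1 M NaOH.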

Mus musculus [2] = experiment: The median anesthetic dose evaluated after intravenous administration in barbiturates.; assay type: functional
In short: (§2)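 Male CF-1 mice (29.5 ± 2.5 g). Drug dissolved in 0.1 M aqueous NaOH (monosodium salt), diluted with saline, dosed at 20 mL/kg ip or iv via caudal vein; weights as free acid. Anesthesia = loss of righting reflex (no recovery from back within 1 min). AD50 with 95% confidence limits by Litchfield-Wilcoxon; ≥4 doses giving 10-90% response, 10 mice per dose.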

[3] = Potency ratio of compound was measured after intravenous administration; assay type: functional
In short: (§3)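 Potency relative to the racemate, the standard, from Litchfield-Wilcoxon dose-response curves (≥4 doses, 10 male CF-1 mice each) for loss of righting reflex. Dosing ip or iv (caudal vein) at 20 mL/kg in saline after dissolving in 0.1 M NaOH.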

[4] = Potency ratio of compound to that of racemate was measured after intraperitoneal administration; assay type: functional; in short: as §3
Mus musculus [5] = experiment: (§4) The median anesthetic dose evaluated after intraperitoneal administration in barbiturates.; assay type: functional; in short: as §2
[6] = as §4; assay type: functional; conditions: ip; in short: as §2
Mus musculus [7] = experiment: Evaluation for duration of recovery tremors after administration of dose; assay type: functional
In short: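 Groups of 40 male CF-1 mice, each given its compound's AD50 dose ip. Recovery tremors recorded for incidence, duration in minutes and graded severity.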

Mus musculus [8] = experiment: (§5) Evaluation after intravenous injection at faster rate (0.5 s); assay type: functional; in short: as §2
[9] = Potency ratio of slower rate (LD50) to that of faster rate (LD50); assay type: functional
In short: (§6)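 Racemate given iv via caudal vein at 20 mL/kg, either fast (about 0.5 s) or slower (about 3.0 s) injection. […] Slow-rate value compared with fast-rate value.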

[10] = Ratio of LD50 to AD50 after intravenous administration; assay type: ADME; in short: as §1
[11] = as §5; assay type: ADME, organism-based; conditions: mouse, in vivo
[12] = Potency ratio of slower rate (AD50) to that of faster rate (AD50); assay type: functional; in short: as §6
Mus musculus [13] = experiment: Evaluation for the onset of action of intraperitoneal administration of dose; assay type: functional
[14] = The median lethal dose evaluated after intravenous administration in barbiturates.; assay type: ADME
In short: (§7)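 Male CF-1 mice (29.5 ± 2.5 g). Drug dissolved in 0.1 M aqueous NaOH, diluted with saline, 20 mL/kg ip or iv (caudal vein); doses as free acid. Lethality scored over 24 h. LD50 with 95% confidence limits by Litchfield-Wilcoxon from ≥4 doses giving 10-90% response, 10 mice per dose.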

Mus musculus [15] = experiment: Evaluation for the duration of action of intraperitoneal administration of dose; assay type: functional
[16] = Potency ratio of compound to that of racemate was measured after intravenous administration; More potent; assay type: functional; in short: as §3
[17] = The median lethal dose evaluated after intraperitoneal administration in barbiturates.; assay type: ADME; conditions: ip; in short: as §7
[18] = Potency ratio of compound was measured after intraperitoneal administration; More potent; assay type: functional; in short: as §3

SMILES: C=CCC1([C@H](C)C#CCC)C(=O)NC(=S)NC1=O
- selectivity ratio [1]: 2.4
- AD50 (Mus musculus [2]): 24.1 mg/kg
- Potency ratio [3]: 1.22
- Potency ratio [4]: 1.06 and 1.04
- AD50 (Mus musculus [5]): 27.3 mg/kg
- LD50 [6]: 66.1 mg/kg
- Duration (Mus musculus [7]): 6.2 min

SMILES: C=CCC1(C(C)C#CCC)C(=O)NC(=S)NC1=O (racemic) [RAC THIOHEXITAL]
- AD50 (Mus musculus [8]): 9.2 mg/kg
- Potency ratio [9]: 1.7
- Therapeutic index [10]: 3.4
- selectivity ratio ([10]; read-out: Therapeutic index): 2.7
- selectivity ratio [1]: 2.5
- AD50 (Mus musculus [2]): 19.8 mg/kg
- LD50 [11]: 31.5 mg/kg
- Potency ratio [12]: 2.15
- Onset of action (Mus musculus [13]): 3.69 min
- LD50 [14]: 53.5 mg/kg
- AD50 (Mus musculus [5]): 25.8 mg/kg
- Duration (Mus musculus [15]): 12.36 min
- Duration (Mus musculus [7]): 5.8 min

SMILES: C=CCC1([C@@H](C)C#CCC)C(=O)NC(=S)NC1=O
- Potency ratio [16]: 1.61
- selectivity ratio [1]: 3.2
- LD50 [17]: 59.8 mg/kg
- AD50 (Mus musculus [2]): 12.3 mg/kg
- Onset of action (Mus musculus [13]): 3.49 min
- Potency ratio [4]: 1.06
- AD50 (Mus musculus [5]): 18.8 mg/kg
- Potency ratio [18]: 1.37
- Duration (Mus musculus [15]): 12.15 min
- Duration (Mus musculus [7]): 5.4 min
